Measured values taken from publication PMC3387282 (ACS medicinal chemistry letters, 2011).
Entries after “also recorded” stand apart in the source; their conditions may differ.

Legend:
[1] = target: Icmt (Homo sapiens, UniProt O60725); assay: Icmt vapor diffusion assay; type: biochemical; details: for Icmt inhibition (in words): vapor diffusion assay; for potency relative to 10u: Icmt inhibition
Procedure, shortened: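 Vapor diffusion Icmt methylation assay. Screening at 10 μM inhibitor, with specific activity given as percent of the no-inhibitor AFC control. Test compounds were also run as possible substrates. IC50 was measured in vitro, Ki was calculated from IC50 by the Cheng–Prusoff method, and inhibition mode was set by further biochemical evaluation.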

[2] = test system: MEF Icmt^−/− cells; assay: MTT cell viability in MEF Icmt-/- cells; type: cell-based; details: for IC50: read-out: IC50 MEF Icmt^−/−; for effect on viability in MEF Icmt^−/− cells (in words): MTT
[3] = test system: MEF Icmt^+/+ cells; assay: MTT cell viability in MEF Icmt+/+ cells; type: cell-based
[4] = test system: GFP-K-Ras localization in Jurkat T cells (E 6.1); assay: GFP-K-Ras membrane localization in Jurkat T cells; type: cell-based; details: 24 h treatment
Procedure, shortened: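 Jurkat T cells (E 6.1) expressing GFP-KRas treated 24 h with vehicle, test compound at several concentrations, or 25 μM simvastatin as reference. Cells laid on poly-L-lysine-coated coverslips (100 μg/mL) and fixed in 3.7% formaldehyde for 10 min. Fluorescence microscopy scored by eye in random fields of 100 cells as normal plasma membrane, partial, or complete mislocalization.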

Icmt, sequence (O60725 whole entry, the tested form may be a part): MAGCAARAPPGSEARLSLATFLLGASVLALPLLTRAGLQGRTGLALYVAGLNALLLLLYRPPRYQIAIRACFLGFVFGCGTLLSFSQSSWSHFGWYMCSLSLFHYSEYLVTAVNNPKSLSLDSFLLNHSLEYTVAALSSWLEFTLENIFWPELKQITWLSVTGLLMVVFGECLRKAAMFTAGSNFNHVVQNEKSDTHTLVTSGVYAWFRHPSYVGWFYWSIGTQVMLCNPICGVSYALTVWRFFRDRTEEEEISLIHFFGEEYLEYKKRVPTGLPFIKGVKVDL

In the case of `COC(=O)CCSC/C=C(\C)CCn1cc(CCc2ccc(-c3ccccc3)cc2)nn1` [Compound 10n], the Ki [1] is reported as 400 nM, the “mode of Icmt inhibition” value [1] is reported as “competitive inhibitor” and the “ligand efficiency (in words)” value ([1]; compared with POP-3MB) is reported as “significantly improved ligand efficiency”. The “Icmt inhibition (in words)” value [1] was “more potent than the corresponding carboxylate, 11n”, the IC50 [2] was > 100 µM and the “activity in MEF Icmt^+/+ versus Icmt^−/− cells (in words)” value [3] was “selectively cytotoxic”. The GFP-K-Ras membrane localization [4] was “decrease in normal membrane localization; also recorded: capable of inducing K-Ras mislocalization”.
With `COC(=O)CCSC/C=C(\C)CCn1cc(COc2ccc(-c3ccccc3)cc2)nn1` [Compound 10q] the “Icmt inhibition (in words)” value [1] was “detrimental to inhibition”.
With `COC(=O)CCSC/C=C(\C)CCn1cc(CCc2ccc(-c3cccc(C#N)c3)cc2)nn1` [Compound 10t] the “potency relative to 10u” value [1] was “approximately twice as potent”.
With `COC(=O)CCSC/C=C(\C)CCn1cc(CCc2ccccc2-c2ccccc2)nn1` [Compound 10p] the “Icmt inhibition (in words)” value [1] was “further reduced inhibitory activity”.
In the case of `COC(=O)CCSC/C=C(\C)CCn1cc(CCc2ccc(-c3ccc(F)cc3)cc2)nn1` [Compound 10s], the “potency relative to 10u” value [1] is reported as “approximately twice as potent”.
For `CC(C)=CCC/C(C)=C/CC/C(C)=C/CSc1ccccc1C(=O)O` [FTS, S-farnesylthiosalicylic acid, reference compound], the “activity in MEF Icmt^+/+ versus Icmt^−/− cells (in words)” value [3] was “equivalent activity in both cell lines”.
For `COC(=O)CCSC/C=C(\C)CCn1cc(-c2cccc3ccccc23)nn1` [Compound 10g], the “effect on viability in MEF Icmt^−/− cells (in words)” value [2] was “did not affect viability” and the IC50 [2] was > 100 µM.
`COC(=O)CCSC/C=C(\C)CCn1cc(CCc2cccc(-c3ccccc3)c2)nn1` [Compound 10o] was tested, and the “potency relative to 10n (times less potent)” value ([1]; ratio of Icmt IC50) was ~30, the “effect on viability in MEF Icmt^−/− cells (in words)” value [2] was “did not affect viability” and the IC50 [2] was > 100 µM.
For `C/C(=C\CSCCC(=O)O)CCn1cc(CCOC2CCCCO2)nn1` (stereo not drawn) [Compound 11m], the “Icmt inhibition (in words)” value [1] was “poor Icmt inhibition”.
